Experimental data from paper PMC9064382 (RSC Advances, 2019).
pIC50: −log10 of the molar value.

Tests used:
hOCT1 = target: T1, hOCT1 (Homo sapiens, UniProt O15245); test: Uptake of aconitum alkaloids in hOCT1-transfected cells vs mock; format: in vitro ADME; details: 10 μm, 5 min
T1 sequence (O15245 1-554): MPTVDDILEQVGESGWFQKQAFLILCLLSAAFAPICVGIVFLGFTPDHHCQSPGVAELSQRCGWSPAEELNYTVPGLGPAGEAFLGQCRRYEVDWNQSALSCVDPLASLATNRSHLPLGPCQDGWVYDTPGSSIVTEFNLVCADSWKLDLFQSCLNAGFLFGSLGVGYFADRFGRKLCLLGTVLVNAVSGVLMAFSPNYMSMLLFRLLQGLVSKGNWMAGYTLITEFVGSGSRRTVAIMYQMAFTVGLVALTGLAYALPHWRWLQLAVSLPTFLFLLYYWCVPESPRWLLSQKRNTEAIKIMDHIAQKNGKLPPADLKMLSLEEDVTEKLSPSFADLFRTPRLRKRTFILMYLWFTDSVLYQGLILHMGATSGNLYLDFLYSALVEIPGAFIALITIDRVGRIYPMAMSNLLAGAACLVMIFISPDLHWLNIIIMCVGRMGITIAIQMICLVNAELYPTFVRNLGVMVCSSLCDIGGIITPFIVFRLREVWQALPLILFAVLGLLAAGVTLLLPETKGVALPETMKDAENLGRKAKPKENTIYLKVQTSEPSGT

hOCT2 = target: T2, hOCT2 (Homo sapiens, UniProt O15244); test: Inhibition of 14C-TEA uptake in hOCT2-transfected cells by liquorice ingredients; format: in vitro ADME; details: for inhibitory rate on hOCT2: 100 μm, 5 μmol L^−1 14C-TEA, 5 min
T2 sequence (O15244 1-555): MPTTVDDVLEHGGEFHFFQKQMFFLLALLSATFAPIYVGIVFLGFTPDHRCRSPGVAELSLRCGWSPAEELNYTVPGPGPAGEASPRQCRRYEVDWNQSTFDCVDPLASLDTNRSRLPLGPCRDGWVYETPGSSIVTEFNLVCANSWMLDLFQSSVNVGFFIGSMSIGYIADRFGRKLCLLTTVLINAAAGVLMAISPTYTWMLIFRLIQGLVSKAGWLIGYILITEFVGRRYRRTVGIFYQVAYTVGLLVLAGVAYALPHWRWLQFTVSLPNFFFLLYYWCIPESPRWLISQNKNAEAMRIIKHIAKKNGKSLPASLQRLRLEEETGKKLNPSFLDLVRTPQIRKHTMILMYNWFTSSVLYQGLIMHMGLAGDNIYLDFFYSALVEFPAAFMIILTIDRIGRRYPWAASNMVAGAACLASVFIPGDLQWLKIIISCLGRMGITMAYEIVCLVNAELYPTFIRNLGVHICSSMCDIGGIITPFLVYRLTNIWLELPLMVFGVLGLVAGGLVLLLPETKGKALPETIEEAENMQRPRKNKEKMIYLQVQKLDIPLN

hOATP2B1 = target: T3, hOATP2B1 (Homo sapiens, UniProt O94956); format: in vitro ADME; details: for inhibition of hOATP2B1: screening at 100 μm
T3 sequence (O94956 1-709): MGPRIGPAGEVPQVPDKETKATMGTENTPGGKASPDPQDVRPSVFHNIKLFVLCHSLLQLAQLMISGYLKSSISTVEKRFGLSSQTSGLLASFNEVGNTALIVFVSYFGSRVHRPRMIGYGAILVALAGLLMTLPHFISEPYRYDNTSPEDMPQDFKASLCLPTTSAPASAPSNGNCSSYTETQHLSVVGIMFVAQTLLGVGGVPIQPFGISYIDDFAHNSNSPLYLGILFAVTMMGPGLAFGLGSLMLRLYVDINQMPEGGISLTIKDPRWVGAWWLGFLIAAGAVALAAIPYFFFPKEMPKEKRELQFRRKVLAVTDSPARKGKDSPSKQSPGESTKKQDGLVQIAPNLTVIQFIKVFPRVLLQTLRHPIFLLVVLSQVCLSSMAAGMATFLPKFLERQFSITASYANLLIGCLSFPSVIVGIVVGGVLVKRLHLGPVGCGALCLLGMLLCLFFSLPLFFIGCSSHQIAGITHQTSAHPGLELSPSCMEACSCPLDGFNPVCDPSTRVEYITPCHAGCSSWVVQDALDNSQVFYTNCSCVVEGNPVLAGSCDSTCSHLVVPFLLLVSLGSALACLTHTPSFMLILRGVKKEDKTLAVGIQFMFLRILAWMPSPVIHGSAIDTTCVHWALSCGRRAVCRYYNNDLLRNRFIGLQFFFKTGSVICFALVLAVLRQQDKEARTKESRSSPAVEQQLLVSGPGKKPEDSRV
Method in brief: (§1)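 Transfected and mock cells were incubated 2 min at 37 °C with 200 nmol L−1 3H-ES plus test compound. The screen used a single 100 μmol L−1 concentration with reference inhibitors as positive controls, giving an inhibition rate (n = 3, mean ± sd). […] DMSO was <0.2%. Cells were stopped with cold DPBS, rinsed three times, lysed in 0.1 mol L−1 NaOH and counted by scintillation (dpm).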

hOAT3 = target: T4, hOAT3 (Homo sapiens, UniProt Q8TCC7); test: Inhibition of 3H-ES uptake in hOAT3-transfected cells by liquorice ingredients; format: in vitro ADME
T4 sequence (Q8TCC7 1-542): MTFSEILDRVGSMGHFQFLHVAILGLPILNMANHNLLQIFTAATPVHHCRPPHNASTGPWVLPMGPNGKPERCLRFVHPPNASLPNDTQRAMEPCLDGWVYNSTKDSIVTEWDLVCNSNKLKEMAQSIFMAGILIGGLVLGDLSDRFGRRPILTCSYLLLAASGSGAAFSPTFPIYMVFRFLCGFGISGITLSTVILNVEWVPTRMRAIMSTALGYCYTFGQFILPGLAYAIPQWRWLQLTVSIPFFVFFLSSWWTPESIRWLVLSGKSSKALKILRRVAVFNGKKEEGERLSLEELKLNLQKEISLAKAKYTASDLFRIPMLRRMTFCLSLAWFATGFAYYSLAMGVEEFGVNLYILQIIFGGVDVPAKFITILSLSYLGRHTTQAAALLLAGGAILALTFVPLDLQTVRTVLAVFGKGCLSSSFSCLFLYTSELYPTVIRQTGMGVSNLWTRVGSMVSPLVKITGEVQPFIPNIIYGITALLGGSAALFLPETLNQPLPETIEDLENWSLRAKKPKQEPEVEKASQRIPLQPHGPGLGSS
Method in brief: as §1

hOATP1B1 [1] = target: T5, hOATP1B1 (Homo sapiens, UniProt Q9Y6L6); format: in vitro ADME; details: screening at 100 μm
T5 sequence (Q9Y6L6 1-691): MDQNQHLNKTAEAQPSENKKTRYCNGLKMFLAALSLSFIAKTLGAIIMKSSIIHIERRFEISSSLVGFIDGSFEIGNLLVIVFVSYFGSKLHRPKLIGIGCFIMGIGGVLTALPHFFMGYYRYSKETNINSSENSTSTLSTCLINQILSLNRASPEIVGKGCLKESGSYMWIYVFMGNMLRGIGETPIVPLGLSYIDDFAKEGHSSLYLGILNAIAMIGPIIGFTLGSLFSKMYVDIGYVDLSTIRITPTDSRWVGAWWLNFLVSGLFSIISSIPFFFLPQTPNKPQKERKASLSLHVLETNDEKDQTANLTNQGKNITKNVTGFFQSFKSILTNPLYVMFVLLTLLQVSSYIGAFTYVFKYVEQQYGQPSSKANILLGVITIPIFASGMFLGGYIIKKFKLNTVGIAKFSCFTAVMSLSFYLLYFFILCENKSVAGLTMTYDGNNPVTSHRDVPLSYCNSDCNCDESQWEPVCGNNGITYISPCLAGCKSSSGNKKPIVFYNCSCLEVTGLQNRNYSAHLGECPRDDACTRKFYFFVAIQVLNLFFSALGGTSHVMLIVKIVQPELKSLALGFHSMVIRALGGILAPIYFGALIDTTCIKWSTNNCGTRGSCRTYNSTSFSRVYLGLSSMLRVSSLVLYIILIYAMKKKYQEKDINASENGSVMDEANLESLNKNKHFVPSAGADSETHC

hOATP1B3 [2] = target: T6, hOATP1B3 (Homo sapiens, UniProt Q9NPD5); format: in vitro ADME; details: screening at 100 μm
T6 sequence (Q9NPD5 1-702): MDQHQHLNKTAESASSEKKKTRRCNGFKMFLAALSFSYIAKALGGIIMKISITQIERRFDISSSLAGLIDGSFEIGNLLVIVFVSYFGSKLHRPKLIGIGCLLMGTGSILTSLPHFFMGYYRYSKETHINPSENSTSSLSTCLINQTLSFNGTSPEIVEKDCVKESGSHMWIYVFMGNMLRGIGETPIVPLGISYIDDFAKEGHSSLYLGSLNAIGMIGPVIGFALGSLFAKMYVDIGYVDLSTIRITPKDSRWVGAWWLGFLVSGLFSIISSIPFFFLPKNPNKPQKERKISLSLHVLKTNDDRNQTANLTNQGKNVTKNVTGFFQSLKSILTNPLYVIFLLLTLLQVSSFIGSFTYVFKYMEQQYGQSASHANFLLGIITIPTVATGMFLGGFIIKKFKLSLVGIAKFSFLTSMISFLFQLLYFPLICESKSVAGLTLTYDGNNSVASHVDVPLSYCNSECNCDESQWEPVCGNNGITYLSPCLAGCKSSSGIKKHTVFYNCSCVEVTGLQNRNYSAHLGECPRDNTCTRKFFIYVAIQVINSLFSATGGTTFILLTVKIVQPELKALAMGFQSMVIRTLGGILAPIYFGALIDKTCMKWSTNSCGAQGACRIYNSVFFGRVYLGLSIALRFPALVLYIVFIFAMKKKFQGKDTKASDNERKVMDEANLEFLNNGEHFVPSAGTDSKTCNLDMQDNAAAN

hOATP1B3 [3] = target: T6, hOATP1B3; test: Uptake of aconitum alkaloids in hOATP1B3-transfected HEK293 cells vs mock; format: in vitro ADME; details: 10 μm, 2 min, HEK293-hOATP1B3 vs mock
hOATP1B1 [4] = target: T5, hOATP1B1; test: Uptake of aconitum alkaloids in hOATP1B1-transfected HEK293 cells vs mock; format: in vitro ADME; details: 10 μm, 2 min
Method in brief: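 HEK293-hOATP1B1 and mock cells were grown in DMEM with 10% FBS, seeded at 2 × 10^5/well and cultured 48 h. They were rinsed, preincubated 10 min at 37 °C in DPBS pH 7.4, then exposed to the alkaloid for 2 min at 37 °C. After three ice-cold DPBS rinses and methanol lysis, supernatants were measured by UPLC-MS/MS (positive MRM, sinomenine internal standard). Results were normalised to BCA protein; n = 3, t-test versus mock.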

[5] = format: in vivo, Sprague-Dawley (SD) rats; details: pretreatment with the named substance, rats

Question: With `CCN1C[C@]2(COC)[C@H](O)C[C@H](OC)[C@@]34[C@@H]5C[C@@]6(O)[C@H](OC(=O)c7ccccc7)[C@@H]5[C@@](O)([C@@H]([C@H](OC)[C@H]23)[C@@H]14)[C@@H](O)[C@@H]6OC` [benzoylaconitine] as the molecule, how does the “concentration in HEK293–hOCT1, fold higher than control” value (hOCT1) read?
Answer: ~2.3 fold

Question: Which “concentration in HEK293–hOCT1, fold higher than control” value (hOCT1) does the source give for `COC[C@@]12CC[C@H](OC)[C@]34C([C@H]([C@H](OC)[C@H]13)[C@]1(O)[C@H]3[C@@H](OC(=O)c5ccccc5)[C@](O)(C[C@H]34)[C@@H](OC)[C@@H]1O)N(C)C2` [benzoylhypaconitine] here?
Answer: ~3.7 fold

Question: Which “concentration in HEK293–hOCT1, fold higher than control” value (hOCT1) does the source give for `COC[C@]12CN(C)C3[C@@H]4[C@H](OC)[C@H]1[C@@]3([C@@H](OC)C[C@H]2O)[C@@H]1C[C@@]2(O)[C@H](OC(=O)c3ccccc3)[C@@H]1[C@]4(O)[C@@H](O)[C@@H]2OC` [benzoylmesaconitine] here?
Answer: ~2.2 fold

Question: With `CC1(C)[C@@H](O)CC[C@]2(C)[C@H]3C(=O)C=C4[C@@H]5C[C@@](C)(C(=O)O)CC[C@]5(C)CC[C@@]4(C)[C@]3(C)CC[C@@H]12` [glycyrrhetinic acid] as the molecule, how does the pIC50 (hOCT2) read?
Answer: 5.13

Question: What about the “inhibitory rate on hOCT2” value (hOCT2) of the same molecule?
Answer: 80.17%

Question: And the pIC50 (hOATP2B1)?
Answer: 5.97

Question: What about the “inhibition of hOATP2B1” value (hOATP2B1) of the same molecule?
Answer: strong inhibitors

Question: And the pIC50 (hOAT3)?
Answer: 5.74

Question: Which “concentration in HEK293–hOCT1, fold higher than control” value (hOCT1) does the source give for `COC[C@@]12CC[C@H](OC)[C@]34C(C([C@H](OC)[C@H]13)[C@]1(OC(C)=O)[C@H]3[C@@H](OC(=O)c5ccccc5)[C@](O)(C[C@H]34)[C@@H](OC)[C@@H]1O)N(C)C2` [hypaconitine] here?
Answer: ~3.3 fold

Question: With `O=C(/C=C/c1ccc(O)cc1)c1ccc(O)cc1O` [isoliquiritigenin] as the molecule, how does the pIC50 (hOCT2) read?
Answer: 4.50

Question: And the pIC50 (hOAT3)?
Answer: 5.66

Question: What does the source list for `O=C(/C=C/c1ccc(O[C@@H]2O[C@H](CO)[C@@H](O)[C@H](O)[C@H]2O)cc1)c1ccc(O)cc1O` [isoliquiritin]?
Answer: inhibition of hOATP1B1 (hOATP1B1 [1]): strong inhibitors; inhibition of hOATP1B3 (hOATP1B3 [2]): strong inhibitors; inhibitory rate on hOCT2 (hOCT2): 71.9%; inhibition of hOATP2B1 (hOATP2B1): strong inhibitors

Question: With `COC[C@]12CN(C)[C@@H]3[C@@H]4[C@H](OC)[C@H]1[C@@]3([C@@H](OC)C[C@H]2O)[C@@H]1C[C@@]2(O)[C@H](OC(=O)c3ccccc3)[C@@H]1[C@]4(OC(C)=O)[C@@H](O)[C@@H]2OC` [mesaconitine] as the molecule, how does the “concentration in hOATP1B3-transfected cells, fold of HEK293 mock cells” value (hOATP1B3 [3]) read?
Answer: ~3.4 fold

Question: What about the “concentration in hOATP1B1-transfected cells, fold of HEK293 mock cells” value (hOATP1B1 [4]) of the same molecule?
Answer: approximately 2.7 fold

Question: What about the “concentration in HEK293–hOCT1, fold higher than control” value (hOCT1) of the same molecule?
Answer: roughly 1.9 fold

Question: With `C=C[C@H]1C[N@@]2CC[C@H]1C[C@@H]2[C@@H](O)c1ccnc2ccc(OC)cc12` [quinidine, reference compound] as the molecule, how does the “Tmax of aconitine in the liver” value [5] read?
Answer: postponed
